# Published values collected from several papers.
# Lines come from different studies, so protocols differ.
# Organism: Human immunodeficiency virus 1
# Observed: viral replication
SMILES,test,system,setting,quantity,value
COC(=O)c1cccc(Cn2ccc3ccc(-c4ccc5ccn(Cc6cccc(C(=O)O)c6)c5c4)cc32)c1,inhibitor,"MAGI, BAL",,IC90,38.4 µM
O=C(O)c1cc(F)cc(Cn2ccc3ccc(-c4ccc5ccn(Cc6cccc(OC(F)(F)F)c6)c5c4)cc32)c1,inhibitor,BAL,,IC50,1.4 µM
O=c1oc2c(O)c(O)cc3c(=O)oc4c(O)c(O)cc1c4c23,"inhibitor, luciferase",TZM-bl,48 h,IC50,18.8 µg/mL
CC(C)C[C@H](NC(=O)[C@@H](NC(=O)[C@@H]1CCCN1C(=O)[C@@H](NC(=O)[C@H](CO)NC(=O)[C@@H](NC(=O)[C@H](CCC(N)=O)NC(=O)[C@@H]1CCCN1C(=O)[C@@H](NC(=O)[C@H](CCCCN)NC(=O)[C@H](CCCCN)NC(=O)[C@@H](NC(=O)[C@H](Cc1ccc(O)cc1)NC(=O)[C@H](CCCNC(=N)N)NC(=O)[C@@H](NC(=O)[C@@H](N)CC(C)C)C(C)C)[C@@H](C)O)C(C)C)C(C)C)[C@@H](C)O)[C@@H](C)O)C(=O)O,inhibitor,TZM-bl,,IC50,> 10 µM
O=[N+]([O-])c1cccc(-c2nc3c4cc(I)ccc4c4ccccc4c3[nH]2)c1,inhibitor,human PBMC,7 days,IC50,14.2 µM
O=c1cc(-c2ccccc2)oc2cc(O)cc(O)c12,inhibitor,human PBMC,6 days,EC50,9.2 µM
O=C(O)c1cc(O)c(O)c(O)c1,"inhibitor, luciferase",TZM-bl,48 h,IC50,0.36 µg/mL
c1cc(CN2CCCNCCNCCCNCC2)ccc1CN1CCCNCCNCCCNCC1,"inhibitor, luciferase",TZM-bl,,EC50,0.00093 µM
COc1ccccc1CN[C@H]1C2CCN(CC2)[C@H]1C(c1ccccc1)c1ccccc1,ELISA,"human PBMC, BAL",7 days,IC50,15.2 µM
C/C(=C\C(=O)OCCCCCCCCC(=O)O)C[C@@H]1OC[C@H](C[C@@H]2O[C@H]2[C@@H](C)[C@H](C)O)[C@@H](O)[C@H]1O,inhibitor,TZM-bl,,EC50,> 100 µM
Cc1cn([C@H]2C[C@H](N=[N+]=[N-])[C@@H](CO)O2)c(=O)[nH]c1=O,inhibitor,CEM-GFP,8 days,IC50,0.094 µg/mL
COc1cc(F)ccc1-c1ncnc(Nc2cccc(C[S@](C)(=N)=O)c2)n1,inhibitor,human PBMC,6 days,EC50,3.4 µM
CC(C)(C)NC(=O)[C@@H]1C[C@@H]2CCCC[C@@H]2CN1C[C@@H](O)[C@H](Cc1ccccc1)NC(=O)[C@H](CC(N)=O)NC(=O)c1ccc2ccccc2n1,,MT2,,IC50,0.019 µM
C[C@@H](O[C@H]1OCCN(Cc2n[nH]c(=O)[nH]2)[C@H]1c1ccc(F)cc1)c1cc(C(F)(F)F)cc(C(F)(F)F)c1,"inhibitor, ELISA","human PBMC, NL43",7 days,IC50,5.7 µM
CN1CC[C@H](c2c(O)cc(O)c3c(=O)cc(-c4ccccc4Cl)oc23)[C@H](O)C1,inhibitor,human PBMC,6 days,EC50,0.02 µM
c1cc(CN2CCCNCCNCCCNCC2)ccc1CN1CCCNCCNCCCNCC1,inhibitor,"MAGI, BAL",,IC90,> 10 µM
